Assay results reported in paper PMC4976638 (Biochemistry, 2016).

Legend:
[1] = biological target: apoE3 (Homo sapiens, UniProt P02649, A303C); assay: Fluorescence of TMR-labeled apoE3; type: binding
In short: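 ApoE3 A285C was labelled with TMR maleimide (dye:protein 1:1; native Cys112 possibly also labelled). It was preincubated 1 h at room temperature, then titrated stepwise with test compound while fluorescence was monitored to derive an apparent Kd. Buffer: 20 mM HEPES pH 7.4, 150 mM NaCl, 1 mM DTT, 1 mM EDTA, 25 °C.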

[2] = biological target: T1, apoE3 (Homo sapiens, UniProt P02649); assay: SYPRO Orange displacement titration, apoE3; type: binding; conditions: Apparent dissociation constant Kd, Using SYPRO Orange, PBS pH 7.4, 25 °C
T1 sequence (P02649 19-317): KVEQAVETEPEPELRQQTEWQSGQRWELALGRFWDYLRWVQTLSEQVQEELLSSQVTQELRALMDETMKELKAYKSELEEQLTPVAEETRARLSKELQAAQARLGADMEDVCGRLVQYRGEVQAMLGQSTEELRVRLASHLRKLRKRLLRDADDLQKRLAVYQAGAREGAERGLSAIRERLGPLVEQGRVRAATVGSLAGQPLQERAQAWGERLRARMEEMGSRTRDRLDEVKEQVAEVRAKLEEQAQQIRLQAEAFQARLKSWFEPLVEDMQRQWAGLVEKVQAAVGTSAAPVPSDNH
In short: (§1)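 Adding apoE to SYPRO Orange increases its fluorescence and shifts the emission maximum to 575 nm. After a 1 h room-temperature protein preincubation, test compound was titrated stepwise and the decrease in SYPRO Orange fluorescence was fitted for an apparent Kd. Buffer: 10 mM phosphate pH 7.4, 150 mM NaCl, 1 mM DTT, 1 mM EDTA, 25 °C.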

[3] = biological target: T2, apoE4 (Homo sapiens, UniProt P02649, C130R); assay: SYPRO Orange displacement titration, apoE4; type: binding; conditions: Apparent dissociation constant Kd, Using SYPRO Orange, PBS pH 7.4, 25 °C
T2 sequence (P02649 19-317 C130R): as the sequence (P02649 19-317) above, with C112R counted along it
In short: as §1

[4] = biological target: T1, apoE3; assay: Quenching of ANS fluorescence, apoE3; type: binding; conditions: Apparent dissociation constant Kd, Using ANS, PBS pH 7.4, 25 °C
In short: (§2)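 Unlabelled apoE raises ANS fluorescence. Test compound was titrated stepwise into the apoE–ANS mixture after a 1 h room-temperature protein preincubation, and quenching of ANS fluorescence gave an apparent Kd. Buffer: 10 mM phosphate pH 7.4, 150 mM NaCl, 1 mM DTT, 1 mM EDTA, 25 °C.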

[5] = biological target: T2, apoE4; assay: Quenching of ANS fluorescence, apoE4; type: binding
In short: as §2

[6] = biological target: apoE4 (Homo sapiens, UniProt P02649, C130R/S157C); type: binding
Chain of apoE4 (Homo sapiens, UniProt P02649, C130R/S157C) (P02649 19-317 C130R/S157C): as the sequence (P02649 19-317) above, with C112R, S139C counted along it
In short: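 Alexa488-maleimide labelled the apoE4 S139C mutant after 20 mM DTT reduction (1–2 h, 37 °C), with a 10-fold molar dye excess overnight at 4 °C (>90% labelling). Labelled protein was preincubated 1 h at room temperature, then titrated stepwise with test compound to follow fluorescence decrease. Unlabelled apoE3 was then added. Buffer: 10 mM phosphate pH 7.4, 150 mM NaCl, 1 mM DTT, 1 mM EDTA, 25 °C.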

[7] = biological target: T2, apoE4; assay: Analytical ultracentrifugation sedimentation velocity; conditions: 10 μM apoE4, 10 or 20 μM EZ-482, PBS
In short: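 Recombinant apoE4 was expressed in E. coli BL21(DE3) as a His-tagged thioredoxin fusion, cleaved with PreScission protease (leaving N-terminal Gly-Pro), and dialysed into PBS. For sedimentation velocity, 10 μM apoE4 was run with 0, 10 or 20 μM test compound in PBS in a double-sector centerpiece (1.2 cm path), with absorbance at 290 nm recorded in continuous mode.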

[8] = biological target: T1, apoE3; assay: Differential hydrogen-deuterium exchange MS, apoE3; type: binding
In short: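 ApoE3 stock (10 μM in PBS, 2 mM DTT) was incubated 2 h at 25 °C with test compound […]; controls had 2% DMSO. Exchange ran in D₂O PBS (pD 7.4, 25 °C, 30 s–30 min), with 1 μM apoE and 25 μM compound. Quench used fungal XIII/urea/formic acid on ice, then pepsin digestion, C18 LC and ESI-QTOF MS. Duplicates; 48 h back-exchange correction.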

[9] = biological target: T2, apoE4; assay: Differential hydrogen-deuterium exchange MS, apoE4; type: binding; conditions: 1 μM WT apoE4, 25 μM EZ-482, 25 °C
[10] = Solubility in DMSO; type: physicochemical

Chain of apoE3 (Homo sapiens, UniProt P02649, A303C) (P02649 19-317 A303C): as the sequence (P02649 19-317) above, with A285C counted along it

## Cn1nc(CC(=O)Nc2cc(S(=O)(=O)Nc3cccc(Cl)c3)ccc2O)c2ccccc2c1=O [EZ-482, N-{5-[(3-chlorophenyl)sulfamoyl]-2-hydroxyphenyl}-2-(3-methyl-4-oxo-3,4-dihydrophthalazin-1-yl)acetamide]
[1]
  Kd: 7 ± 0.35 µM
[2]
  Kd: 7.3 ± 0.53 µM
[3]
  Kd: 7.6 ± 0.4 µM
[4]
  Kd: 5.6 ± 0.7 µM
[5]
  Kd: 7.5 ± 1 µM
[6]
  Kd: 7.5 µM
[7]
  Effect on distribution of apoE oligomers: essentially unaffected
[8]; 1 μM WT apoE3, 25 μM EZ-482, 25 °C
  N-terminal allosteric effect by HDX, apoE3: apoE3 N-terminal remained unaffected
[8]; 1 μM WT apoE3, 25 μM EZ-482 or 1X SYPRO Orange, 25 °C
  Binding site by HDX protection, apoE3: Large protection was observed only in the C-terminal domain (229–235/234–243 and 258–265)
[9]
  Binding site by HDX protection, apoE4: Large protection was observed only in the C-terminal domain (229–235/234–243 and 258–265)
[10]
  Solubility in DMSO: reasonably soluble in DMSO
